Compound activity as filed in PubChem BioAssay.
An excerpt weighted towards active compounds, which were near 1.9% of everything screened.
CHRM4 PAM: CHRM4 positive allosteric modulation; CHO-K1 hM4/Gqi5, Fluo-8 calcium fluorescence, ACh EC20; 0% = ACh EC20, 100% = maximal ACh; P08173; 0.4% of 360,000 active; activation, % at 3 µM;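 active = activation above its plate's cutoff, the mean activation of sample wells plus 3 SD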
M4 antag: antagonists of human muscarinic M4 receptor (CHRM4). P08173. CHO-hM4 cells, ACh EC80, Fluo-8 calcium fluorescence. inhibition, % at 3 µM. 0.73% of 360,000 active. AID 624125;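 active = inhibition above its plate's cutoff, the mean inhibition of sample wells plus 3 SD, cut at about 27% in these data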;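 also: 0% = acetylcholine EC80 with DMSO and 100% = DMSO without agonist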
M5 antag: antagonists of human muscarinic M5 receptor (CHRM5); CHO-hM5 cells, Fluo-8 calcium fluorescence, ACh EC80; inhibition, % at 3 µM; 0.59% of 360,000 active; AID 624040;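 active = inhibition above a per-plate cutoff, the mean of that plate's test compounds plus 3 SD, cut at about 27% in these data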;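 also: 0% = acetylcholine EC80 with DMSO and 100% = DMSO without agonist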
Target sequence (P08912 whole entry, looked up): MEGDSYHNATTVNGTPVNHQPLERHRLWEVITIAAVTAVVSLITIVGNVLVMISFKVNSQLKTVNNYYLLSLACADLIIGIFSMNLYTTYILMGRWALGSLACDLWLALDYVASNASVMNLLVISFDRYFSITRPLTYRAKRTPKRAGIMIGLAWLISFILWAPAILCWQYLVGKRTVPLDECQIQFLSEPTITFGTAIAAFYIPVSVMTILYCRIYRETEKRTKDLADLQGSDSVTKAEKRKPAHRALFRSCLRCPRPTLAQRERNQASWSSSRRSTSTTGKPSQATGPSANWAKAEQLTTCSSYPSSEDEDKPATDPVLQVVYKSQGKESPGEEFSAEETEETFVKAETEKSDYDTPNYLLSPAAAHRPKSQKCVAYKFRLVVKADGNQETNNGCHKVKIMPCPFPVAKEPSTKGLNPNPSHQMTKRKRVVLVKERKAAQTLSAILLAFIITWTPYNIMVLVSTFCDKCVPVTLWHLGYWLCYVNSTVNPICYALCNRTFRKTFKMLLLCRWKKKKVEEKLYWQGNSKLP
CHRM4 agonist: CHRM4 agonism in calcium assay | activation, % at 3 µM | P08173 | 0.14% of 360,000 active | CHO-K1 hM4/Gqi5, Fluo-8 calcium fluorescence; vehicle 0%, full acetylcholine response 100%;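 active = activation above the run mean over all test wells plus 3 SD, cut at about 32% in these data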;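 also: peak over basal fluorescence ratio per well then scaled between controls; 0% = DMSO wells and 100% = acetylcholine at EC100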
CHRM5 PAM: CHRM5 positive allosteric modulation | P08912 | CHO-K1 hM5, Fluo-8 calcium, ACh EC20 PAM; 0% = ACh EC20, 100% = ACh EC100 | activation, % at 3 µM | 0.3% of 360,000 active;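 active = activation above the run cutoff, the mean activation of all test compounds plus 3 SD, cut at about 18% in these data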
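Assay system: CHO-K1 hM5 cells / Incubation: Fluo-8 loading 80 min at 37 °C plus 30 min room temperature / Technique: Fluo-8 calcium dye fluorescence, kinetic read / Repeats: single replicate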
CHRM5 agonist: agonists of human muscarinic M5 receptor (CHRM5); 0.19% of 360,000 active; activation, % at 3 µM; AID 624037; CHO-K1 hM5 cells, Fluo-8 calcium fluorescence; 0% DMSO wells, 100% maximal acetylcholine response;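 active = activation above the run's mean over test compounds plus 3 SD, cut at about 23% in these data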;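 also: signal is peak over basal fluorescence ratio across the kinetic read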
Numbers without * were called inactive.

SMILES | CHRM4 PAM | M4 antag | M5 antag | CHRM4 agonist | CHRM5 PAM | CHRM5 agonist
CC1(C(=O)NS(=O)(=O)c2cccc(Cl)c2)CCN1C(=O)CCc1cccs1 (stereo not given) | -5 | 15 | -2 | 1 | -5 | 0
Cc1occc1-c1nnc(SCC(=O)Nc2nc(C(C)(C)C)cs2)o1 | -9 | 19 | 30* | 22 | -23 | 6
Cc1cc(-c2ccccc2)[nH]c(=O)c1S(=O)(=O)c1ccc(Cl)cc1 | 6 | 5 | 4 | 0 | -3 | 2
O=C(COc1ccccc1[N+](=O)[O-])c1ccccc1 | 3 | 2 | 13 | 1 | -6 | -2
COc1ccc(CC2(CO)CCN(CC3=Cc4cc(Cl)ccc4OC3)CC2)cc1 | -20 | 29* | 25 | 16 | -15 | -1
COc1ccc(-c2cc(C(=O)N3CCN(c4ccccc4)CC3)c3ccccc3n2)cc1 | -8 | 1 | 18 | 11 | -16 | 0
COc1ccc(S(=O)(=O)Cc2ccc(C(=O)NCCCN(C)c3ccccc3)o2)cc1 | -16 | 28* | 8 | 7 | 0 | -3
CC(C)CN1Cc2ccccc2Oc2cc(Br)ccc2S1(=O)=O | 25* | -8 | 1 | 9 | 12 | 22
CCn1c(=O)n(CCc2ccccc2)c(=O)c2c3c(sc21)CCCC3 | 3 | -2 | 1 | -1 | -1 | -2
CCOC(=O)CC1(CCc2ccccc2)Oc2ccccc2N1S(=O)(=O)c1ccc(C)cc1 (stereo not given) | 12 | -8 | -12 | 3 | -4 | 1
COc1cccc(CNC(=O)CCCn2ncn3c(cc4occc43)c2=O)c1 | -2 | 0 | 12 | 1 | -9 | -1
COc1ccc(CN(CCC(c2ccc(F)cc2)C2CCOC(C)(C)C2)C(=O)c2ccco2)cc1 (stereo not given) | -22 | 30* | 36* | 7 | -20 | 0
Cc1cc(OCC(=O)NCCc2ccc(Cl)cc2)c2c(C)cc(=O)oc2c1 | 11 | -15 | -13 | 0 | 19* | -1
Cc1ccnc(NS(=O)(=O)c2ccc(NC(=O)c3ccc(S(=O)(=O)N4CCCC4)cc3)cc2)n1 | 4 | -4 | -14 | 0 | 19* | 1
CC1=C(C(=O)N(C(C)C)C(C)C)CC(CC(=O)NCCCCc2ccccc2)C(=O)N1CCCN1CCCC1=O (stereo not given) | -3 | 4 | 5 | 0 | 0 | 0
COc1ccc(-c2oc3c(c2C#CCCCCO)C(OCCO)CC3)cc1 (stereo not given) | -2 | 4 | 11 | 2 | -6 | -2
O=C(C[C@@H]1C=C[C@@H](NC(=O)C2CC2)[C@@H](CO)O1)NCc1ccccc1Cl | 14 | -3 | -6 | 2 | 11 | 3
CC1(C)N=C(N)N=C(N)N1c1ccc(Oc2ccc(Cl)cc2)c(Cl)c1 | -11 | 5 | 33* | 0 | -21 | -11
COc1ccccc1-n1cnc2cc(NCc3ccccn3)ccc21 | -15 | 42* | 20 | 0 | -19 | -5
O=C(c1cccs1)N1CCN=C1SCc1cccnc1 | 12 | -7 | 22 | 3 | 20* | 8
CC(=O)Nc1ccc(Sc2ncccc2C(=O)Nc2ccc(OC(F)(F)F)cc2)cn1 | -40 | 73* | 57* | 142* | -17 | 76*
CC(C)C[C@H]1CN(CCCC[C@@H]2CNC(=O)C(=O)N2Cc2ccccc2)C(=O)C(=O)N1CCc1ccc(O)cc1 | 2 | -6 | 0 | 0 | -4 | -1
Cc1ccn2cc(CNS(=O)(=O)c3ccc4ccccc4c3)nc2c1 | -17 | 99* | 1 | -2 | 0 | 1
Cc1cc(C=C2C(=O)CCCC2=O)c(C)n1-c1ccccc1 | 30* | 6 | -1 | 1 | 2 | -1
COc1ccc(CCN2C(=O)C(Oc3ccccc3C)C2c2ccc3c(c2)OCO3)cc1 (stereo not given) | -11 | -1 | 13 | 5 | 3 | 1
SMILES | CHRM4 PAM | M4 antag | M5 antag | CHRM4 agonist | CHRM5 PAM | CHRM5 agonist
COCCCNc1c2c3c(cccc3[nH]c1=O)C(=O)c1ccccc1-2 | -18 | 53* | 41* | 305* | -26 | 94*
S=c1[nH]nc(Cc2ccccc2)n1Cc1ccco1 | -15 | 68* | 33* | 0 | -22 | -6
CC(C)C[C@@H](CO)NS(=O)(=O)c1c(F)cccc1F | 9 | -8 | 10 | 1 | -6 | 0
O=C(NC(c1cccnc1)C(F)(F)F)c1cc(COc2ccc3c(c2)CCCC3)on1 (stereo not given) | -5 | 20 | 29* | 10 | -10 | 5
FC(F)(F)c1cccc(N2CCN(C(=S)NCC3CCCO3)CC2)c1 (stereo not given) | -8 | -2 | 27* | 10 | -16 | -1
CCCCN(C)C(=O)c1ccc(Nc2nc(C(N)COCc3ccccc3)cs2)nc1 (stereo not given) | 2 | 0 | 3 | 2 | -2 | -1
CCCCNC(=O)C1C(c2ccc(OC)cc2)=Nc2ccccc2N1C(=O)c1ccncc1 (stereo not given) | -5 | 8 | 13 | 1 | -5 | -2
CC1(C(=O)Nc2cnc3ccccc3c2)CCN1C(=O)c1ccccc1CCc1ccccc1 (stereo not given) | -8 | -3 | 1 | 5 | -6 | -1
COc1ccc(Nc2c(CC(C)C)nc3nc(C)cc(C)n23)cc1 | 17 | -31 | -6 | -4 | 2 | 1
CC1=Nn2c(nnc2C2CCCCC2)SC1 | 31* | 10 | -2 | 0 | 10 | 3
CCN(CC)c1ccc(C=NNc2ccc([N+](=O)[O-])cn2)cc1 | -3 | 1 | 37* | 1 | -15 | 35*
CCOc1ccc(C(CN2CCOCC2)C(C)=O)cc1OC (stereo not given) | 2 | -2 | -1 | 5 | 0 | 4
CN(c1ccccc1)S(=O)(=O)c1cccc(NC(=O)c2ccc(Cl)c([N+](=O)[O-])c2)c1 | -16 | 33* | 34* | 23 | -38 | 3
Cc1ccc(-c2nc3ccc(Cl)cn3c2Cc2cccc(Cl)c2)cc1 | -4 | 4 | 9 | -1 | -4 | -1
O=C(CNc1cccc(S(=O)(=O)N2CCCC2)c1)Nc1ccc(F)c(F)c1 | 20* | -17 | 10 | 14 | -10 | 6
COc1ccc(C(=O)Nc2cc(Cl)ccc2OC(=O)c2ccc(OC)cc2)cc1 | -2 | -1 | 5 | 0 | -3 | -1
Cc1c(C(=O)c2ccc(Cl)cc2[N+](=O)[O-])c2ccccn2c1CCC#N | 16 | -2 | 8 | 3 | 19* | 3
CCCCNC(=O)COCc1cc(-c2ccc3c(c2)OCO3)on1 | 15* | -5 | 8 | 6 | -6 | -1
CC1CCc2nc3ccccc3c(C(=O)OCC(=O)NC3CCS(=O)(=O)C3)c2C1 (stereo not given) | 3 | 2 | 8 | 3 | 2 | 3
NC(=O)CN1CCOCCOCCN(CC(N)=O)CCOCCOCC1 | 3 | 101* | -5 | 0 | 5 | 1
